Test results from PubChem BioAssay AID588678 (Southern Research Specialized Biocontainment Screening …, 2011).
The source made the active and inactive calls.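 Rule for the calls: active = inhibition of 30% or more at any tested concentration; inactive = the rest.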

molecular target: M18 aspartyl aminopeptidase (Plasmodium falciparum 3D7); assay: PfM18AAP inhibitors, dose response, biochemical, QFRET fluorogenic substrate (AID 588678); details: recombinant PFM18AAP, H-Glu-NHMec fluorogenic substrate cleavage
Method in brief: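 Technique: NHMec fluorescence at 370 nm excitation, 460 nm emission; Assay system: recombinant PFM18AAP enzyme; Replication: triplicate; Compound: 10-point twofold compound dilution series; Evaluation: % inhibition and fitted IC50; Incubation: enzyme reaction with compounds, 90 min at room temperature; Medium: Tris-HCl pH 7.5 with CoCl2 and 2% DMSO.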

Row | Compound | IC50
1 | CCOc1cccc(-c2nc(-c3ccc(O)c(O)c3)cs2)c1 | 9.57 µM
2 | CN(CCc1ccc(O)c(O)c1)c1ccnc2ccccc12 | 4.85 µM
3 | Nc1cc(C(=O)c2ccccc2)ccc1O | 51.4 µM
4 | O=c1ccc2cc(O)c(O)cc2o1 | 44.2 µM
5 | Cc1c(-c2ccccc2)[nH]c(-c2ccc(O)c(O)c2)[n+]1O | 17 µM
6 | CCC(C)c1ccc(N)c(O)c1 (stereo not drawn) | 19.5 µM
7 | Cc1ccc(-c2nc(-c3ccc(O)c(O)c3)cs2)cc1 | 9.45 µM
8 | Oc1ccc(CCNc2cccc3ccccc23)cc1O | 5.4 µM
9 | Oc1ccc(CCN2CCc3ccccc3C2)cc1O | 22.3 µM
10 | Oc1ccc(CCCNc2c3ccccc3nc3ccccc23)cc1O | 27.9 µM
11 | Oc1ccc(CCNc2ccc3ccccc3c2)cc1O | 11.6 µM
12 | Oc1ccc(CCNc2c3c(nc4ccccc24)CCCC3)cc1O | 10.2 µM
13 | O=S1(=O)c2ccccc2-c2cc(-c3nc(-c4ccc(O)c(O)c4)[nH]c3-c3ccccc3)ccc21 | 16.9 µM
14 | COc1ccc2c(c1)C(=O)C(N)CC2 (stereo not drawn) | 74.5 µM
15 | CN(CCc1ccc(O)c(O)c1)c1ccncc1 | 8.38 µM
16 | Oc1ccc(CCNc2cncc3ccccc23)cc1O | 11.4 µM
17 | O=C1OCCN1CCc1nc(-c2ccc(O)c(O)c2)cs1 | 8.07 µM
18 | Cc1nc(NCCc2ccc(O)c(O)c2)c2c3c(sc2n1)CCC3 | 13.9 µM
19 | Oc1ccc(CCNC2CCN(Cc3ccccc3)CC2)cc1O | 26.6 µM
20 | Oc1ccc(CCNC(c2ccccc2)c2ccccc2)cc1O | 10.5 µM
21 | CC(C)(C)C(=O)OCc1nc(-c2ccc(O)c(O)c2)cs1 | 13.1 µM
22 | Oc1ccc(-c2csc(Cc3cc4ccccc4[nH]3)n2)cc1O | 12.6 µM
23 | O=c1cc(CN2CCN(Cc3ccccc3)CC2)c2ccc(O)c(O)c2o1 | 49.1 µM

same assay, conditions: recombinant PFM18AAP, H-Glu-NHMec fluorogenic substrate cleavage; at 50 µM (top of the series)

Row | Compound | inhibition
24 | O=C(O)CCCCNc1c2ccccc2nc2ccccc12 | inactive
25 | O=C1c2ccc3c4c(ccc(c24)C(=O)N1O)CC3 | inactive
26 | O=C(O)CCCNc1c2ccccc2nc2ccccc12 | inactive

same assay, conditions: recombinant PFM18AAP, H-Glu-NHMec fluorogenic substrate cleavage; at 100 µM (top of the series)

Row | Compound | inhibition
27 | O=c1ccn(CCNc2c3ccccc3nc3ccccc23)cc1OCc1ccccc1 | inactive
28 | Oc1ccc(CCNc2c3ccccc3nc3ccccc23)cc1 | inactive
29 | Cc1c(OCc2ccccc2)c(=O)ccn1CCNc1c2ccccc2nc2ccccc12 | inactive
30 | COc1ccc(CCNc2c3ccccc3nc3ccccc23)cc1 | inactive
31 | COc1ccc(-c2csc(-c3ccccc3OC)n2)cc1OC | inactive
32 | COc1ccc(CCN(C)c2ccncc2)cc1OC | inactive
33 | COc1ccc(CCNc2ccc3ccccc3c2)cc1OC | inactive
34 | NCCNc1c2ccccc2nc2ccccc12 | inactive
35 | COc1ccc(CCN(C)c2c3ccccc3nc3ccccc23)cc1OC | inactive
36 | COc1ccc(CCC(=O)O)cc1OC | inactive
37 | CCC(C)C(=O)Nc1ccccc1N (stereo not drawn) | inactive
38 | O=c1cc(CO)oc(CN2CCCCC2)c1O | inactive
39 | COc1ccc(CC(=O)O)cc1OC | inactive
40 | COc1ccc(CNc2c3ccccc3nc3ccccc23)cc1OC | inactive
41 | COc1cccc(-c2nc(-c3ccc(OC)c(OC)c3)cs2)c1 | inactive
42 | Oc1ccc(CNc2c3ccccc3nc3ccccc23)cc1O | inactive
43 | COc1ccc(CCN(C)c2ccnc3ccccc23)cc1OC | inactive
44 | COc1ccc(CCNc2cccc3ccccc23)cc1OC | inactive
45 | COc1cccc(CCNc2c3ccccc3nc3ccccc23)c1 | inactive

Row | Compound | inhibition
46 | COc1ccc(-c2nc(-c3ccccc3)c(-c3ccccc3)[nH]2)cc1OC | inactive
47 | COc1ccc(CCN2CCc3ccccc3C2)cc1OC | inactive
48 | NCc1cc2c3c(c(=O)oc2c(O)c1O)CCC3 | inactive
49 | COc1ccc(CCNc2ccnc3ccccc23)cc1OC | inactive
50 | COc1ccc(CCNC2CCN(C)CC2)cc1OC | inactive
51 | COc1ccc(CCNc2c3ccccc3nc3ccccc23)cc1OC | inactive
52 | COc1ccc(CCNc2c3c(nc4ccccc24)CCCC3)cc1OC | inactive
53 | COc1ccc(CCN(C)CCc2ccccc2)cc1OC | inactive
54 | COc1ccc(CCNc2cncc3ccccc23)cc1OC | inactive
55 | O=C(c1ccco1)N1CCN(Cc2cc(=O)c(O)c[nH]2)CC1 | inactive
56 | CCC(C)C(=O)Nc1ccccc1O (stereo not drawn) | inactive
57 | COc1ccc(CCCNc2c3ccccc3nc3ccccc23)cc1OC | inactive
58 | COc1ccc(CCNc2ccncc2)cc1OC | inactive
59 | Cc1c(O)c(=O)ccn1CCNc1c2ccccc2nc2ccccc12 | inactive
60 | COc1ccc(CCN2CCN(C)CC2)cc1OC | inactive
61 | COc1ccc(-c2csc(-c3ccccc3)n2)cc1OC | inactive
62 | O=C(c1ccco1)N1CCN(Cc2cc(=O)c(O)co2)CC1 | inactive
63 | COc1ccc(CCNC2CCN(Cc3ccccc3)CC2)cc1OC | inactive
